Experimental data from ChEMBL document CHEMBL1145155, “Synthesis and identification of [1,3,5]triazine-pyridine biheteroaryl as a novel series of potent cyclin-dependent kinase inhibitors” (J Med Chem, 2005).
pIC50: −log10 of the molar value.

Tests used:
[1] = target: Vascular endothelial growth factor receptor 2 (Homo sapiens, UniProt P35968); test: Inhibition of vascular endothelial growth factor receptor 2
[2] = target: T1, Cyclin-dependent kinase 1 (Homo sapiens, UniProt P06493); test: Inhibition of cyclin dependent kinase (CDK1)
How it was run: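 Radiometric FlashPlate assay: biotinylated peptide substrate at 0.025 μM with 33P-γ-ATP plus 10 μM ATP in 50 mM Tris-HCl pH 8, 10 mM MgCl2, 0.1 mM Na3VO4, 1 mM DTT. Incubated 1 h at 30 °C, stopped by PBS/100 mM EDTA wash, then scintillation counted. Inhibition is relative to untreated controls; IC50 from linear regression of percent inhibition. Conditions varied slightly per kinase.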

[3] = Inhibition of [Ca(2+)]/Calmodulin dependent kinase
Casein kinase II = Casein kinase II (Homo sapiens, UniProt P19784+P67870+P68400); test: Inhibition of Casein kinase II; format: protein-complex assay
[4] = target: Cyclin-dependent kinase 7/ cyclin H (Homo sapiens, UniProt P50613); test: Inhibition of CDK7/cyclin H; format: protein-complex assay
How it was run: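 Run by Upstate Biotech as a contract panel: kinase phosphorylation of an appropriate peptide/protein substrate with 100 μM ATP, under conditions linear with time. IC50 is the average of two separate determinations.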

CDK6/cyclin D3 = CDK6/cyclin D3 (Homo sapiens, UniProt Q00534); test: Inhibition of CDK6/cyclin D3; format: protein-complex assay
How it was run: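 Run in an external kinase panel. Kinase phosphorylation of the appropriate peptide/protein substrate was measured with 100 μM ATP, under conditions linear with time. IC50 is the average of two separate determinations.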

A-375 = test: Inhibitory concentration of compound against growth of A-375 cells; conditions: Homo sapiens
[5] = target: Fibroblast growth factor receptor 2 (Homo sapiens, UniProt P21802); test: Inhibition of Fibroblast growth factor receptor 2
U-937 = test: Inhibitory concentration of compound against growth of U-937 cells; conditions: Homo sapiens
HeLa = test: Inhibitory concentration of compound against growth of HeLa cells; conditions: Homo sapiens
HCT-116 = test: Inhibitory concentration of compound against growth of HCT116 cells; conditions: Homo sapiens
[6] = Inhibition of Glycogen synthase kinase-3 beta
[7] = target: T1, Cyclin-dependent kinase 1; test: Inhibition of cyclin dependent kinase CDK1
How it was run: (§1)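 Incubated 1 h at 30 °C on a streptavidin-coated plate, stopped by washing with PBS containing 100 mM EDTA, then scintillation counted. Conditions varied slightly by kinase. IC50 was derived by linear regression of % inhibition versus untreated controls.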

[8] = Inhibitory concentration of compound against growth of MES SA/Dx 5 cells (high p glycoprotein); conditions: Homo sapiens, MES-SA/Dx5
[9] = target: Cyclin-dependent kinase 4/cyclin D1 (Homo sapiens, UniProt P11802); test: Inhibition of CDK4/cyclin D1; format: protein-complex assay; how it was run: as §1
[10] = target: Cyclin-dependent kinase 2/cyclin A (Homo sapiens, UniProt P24941); test: Inhibitory concentration of compound against CDK2/cyclin A; format: protein-complex assay
[11] = target: RAC-beta serine/threonine-protein kinase (Homo sapiens, UniProt P31751); test: Inhibition of PKB beta
[12] = Inhibitory concentration of compound against growth of MES SA cells (low p glycoprotein); conditions: Homo sapiens
[13] = target: Cyclin-dependent kinase 1/cyclin B (Homo sapiens, UniProt P06493); test: Inhibition of Cyclin-dependent kinase 1-cyclin B; format: protein-complex assay
[14] = target: Cyclin-dependent kinase 5/CDK5 activator 1 (Homo sapiens, UniProt Q00535)
[15] = Inhibition of Protein kinase C gamma
[16] = target: Mitogen-activated protein kinase 1 (Homo sapiens, UniProt P28482); test: Inhibition of ERK 2

Molecule `OCCCNc1cncc(-c2ncnc(Nc3cccc(Cl)c3)n2)n1` has a pIC50 [1] of less than 5.00.

`Nc1nc(Nc2cccc(Cl)c2)nc(-c2ccnc(NCCCO)c2)n1` showed a pIC50 [2] of 5.96 and a pIC50 [1] of 5.97.

With `OCCCNc1cncc(-c2ncnc(Nc3cccc(Cl)c3)n2)c1` the pIC50 [2] was 7.22 and the pIC50 [1] was 5.70.

With `OCCCNc1cc(-c2ncnc(Nc3cccc(Cl)c3)n2)ccn1` the pIC50 [3] was less than 5.00, the pIC50 (Casein kinase II) was less than 5.00 and the pIC50 [4] was 6.90. The pIC50 (CDK6/cyclin D3) was 6.45, the pIC50 (A-375) was 7.55 and the pIC50 [5] was less than 5.00. It also gave a pIC50 (U-937) of 7.51, a pIC50 (HeLa) of 7.48 and a pIC50 (HCT-116) of 7.64. It also gave a pIC50 [6] of 7.70, a pIC50 [7] of 7.68 and a pIC50 [8] of 6.63. The pIC50 [9] was 6.51, the pIC50 [10] was 8.15 and the pIC50 [11] was less than 5.00. The pIC50 [12] was 6.64, the pIC50 [13] was 7.68 and the pIC50 [14] was 8.52. For the same molecule, the pIC50 [15] was less than 5.00 and the pIC50 [16] was less than 5.00.

With `OCCCNc1cncc(-c2ncnc(Nc3ccc(N4CCOCC4)cc3)n2)c1` the pIC50 [1] was 5.30.

Work on `OCCCNc1cncc(-c2ncnc(Nc3ccc4c(c3)OCCO4)n2)c1` yielded a pIC50 [2] of 6.46 and a pIC50 [1] of 5.38.
